From ChEMBL document CHEMBL2331506, “Design, synthesis, antiviral and cytostatic evaluation of novel isoxazolidine nucleotide analogues with a carbamoyl linker” (Bioorg Med Chem, 2013)
Calls of active or inactive are those of the source. The rule behind the calls is not given here.

Columns and labels:
Coxsackievirus B4 = assay: Antiviral activity against Coxsackievirus B4 infected in african green monkey Vero cells assessed as reduction of virus-induced cytopathogenicity at 250 uM; type: functional, organism-based
Outline: (§1)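 Confluent monolayers (HEL fibroblasts, Vero, or HeLa cells as listed) were infected with 100 CCID50 of virus in the presence of varying compound concentrations. Virus-induced cytopathicity or plaque formation was scored once cytopathicity was complete in untreated infected controls. EC50 was taken as the concentration reducing cytopathogenicity or plaque formation by 50%.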

Human alphaherpesvirus 2 = assay: Antiviral activity against Herpes simplex virus 2 G infected in human HEL cells assessed as reduction of virus-induced cytopathogenicity at 250 uM; type: functional, organism-based; details: strain G; outline: as §1
Feline coronavirus = assay: Antiviral activity against Feline coronavirus infected in cat CRFK cells assessed as reduction of virus-induced cytopathogenicity at 250 uM; type: functional, organism-based
[1] = Cytotoxicity against cat CRFK cells assessed as alteration of cell morphology up to 100 uM by microscopic analysis; type: cell-based, Felis catus
Outline: (§2)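 Uninfected host-cell cultures were exposed to compound and examined by microscopy. Cytotoxicity was expressed as the minimum cytotoxic concentration (MCC) causing a microscopically detectable alteration of normal cell morphology.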

[2] = tested on: Human immunodeficiency virus 2; assay: Antiviral activity against Human immunodeficiency virus 2 ROD infected in human CEM cells assessed as reduction of virus-induced giant cell formation at 250 uM after 4 to 5 days; type: functional, organism-based; details: CCRF-CEM
Outline: (§3)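 CEM cells at 3 × 10^5 cells/mL were infected with HIV at 100 CCID50 per mL in the presence of compound dilutions. They were held 4–5 days at 37 °C in humidified CO2. Syncytium (giant cell) formation was scored microscopically, and EC50 was taken as the concentration inhibiting giant cell formation by 50%.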

[3] = tested on: Vesicular stomatitis virus; assay: Antiviral activity against Vesicular stomatitis virus infected in human HeLa cells assessed as reduction of virus-induced cytopathogenicity at 250 uM; type: functional, organism-based
Outline: (§4)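 Confluent cell monolayers were infected with 100 CCID50 of virus while exposed to varying compound concentrations. Cytopathicity was scored once it was complete in untreated infected controls. EC50 was taken as the concentration that reduced virus-induced cytopathogenicity by 50%.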

[4] = tested on: Human immunodeficiency virus 1; assay: Antiviral activity against Human immunodeficiency virus 1 3B infected in human CEM cells assessed as reduction of virus-induced giant cell formation at 250 uM after 4 to 5 days; type: functional, organism-based; details: CCRF-CEM; outline: as §3
MDCK = assay: Cytotoxicity against dog MDCK cells assessed as alteration of cell morphology up to 100 uM by microscopic analysis; type: cell-based, Canis lupus familiaris; outline: as §2
Human respirovirus 3 = assay: Antiviral activity against Parainfluenza virus 3 infected in african green monkey Vero cells assessed as reduction of virus-induced cytopathogenicity at 250 uM; type: functional, organism-based; outline: as §1
[5] = tested on: Mammalian orthoreovirus 1; assay: Antiviral activity against Reovirus 1 infected in african green monkey Vero cells assessed as reduction of virus-induced cytopathogenicity at 250 uM; type: functional, organism-based; outline: as §1
Felid alphaherpesvirus 1 = assay: Antiviral activity against Feline herpes virus infected in cat CRFK cells assessed as reduction of virus-induced cytopathogenicity at 250 uM; type: functional, organism-based
Vero = assay: Cytotoxicity against african green monkey Vero cells assessed as alteration of cell morphology up to 100 uM by microscopic analysis; type: cell-based; details: chlorocebus sabaeus; outline: as §2
Influenza A virus [6] = assay: Antiviral activity against Influenza A virus H3N2 infected in dog MDCK cells assessed as reduction of virus-induced cytopathogenicity at 250 uM; type: functional, organism-based; outline: as §4
Punta Toro virus = assay: Antiviral activity against Punta Toro virus infected in african green monkey Vero cells assessed as reduction of virus-induced cytopathogenicity at 250 uM; type: functional, organism-based; outline: as §1
[7] = tested on: Vesicular stomatitis virus; assay: Antiviral activity against Vesicular stomatitis virus infected in human HEL cells assessed as reduction of virus-induced cytopathogenicity at 250 uM; type: functional, organism-based; outline: as §4
[8] = tested on: Respiratory syncytial virus; assay: Antiviral activity against Respiratory syncytial virus long infected in human HeLa cells assessed as reduction of virus-induced cytopathogenicity at 250 uM; type: functional, organism-based; outline: as §1
Human alphaherpesvirus 1 [9] = assay: Antiviral activity against thymidine kinase-deficient, ACV-resistant Herpes simplex virus 1 KOS infected in human HEL cells assessed as reduction of virus-induced cytopathogenicity at 250 uM; type: functional, organism-based; outline: as §4
Influenza A virus [10] = assay: Antiviral activity against Influenza A virus H1N1 infected in dog MDCK cells assessed as reduction of virus-induced cytopathogenicity at 250 uM; type: functional, organism-based; outline: as §4
Sindbis virus = assay: Antiviral activity against Sindbis virus infected in african green monkey Vero cells assessed as reduction of virus-induced cytopathogenicity at 250 uM; type: functional, organism-based; outline: as §1
Human alphaherpesvirus 1 [11] = assay: Antiviral activity against Herpes simplex virus 1 KOS infected in human HEL cells assessed as reduction of virus-induced cytopathogenicity at 250 uM; type: functional, organism-based; outline: as §1
Influenza B virus = assay: Antiviral activity against Influenza B virus infected in dog MDCK cells assessed as reduction of virus-induced cytopathogenicity at 250 uM; type: functional, organism-based; outline: as §4
HeLa = assay: Cytotoxicity against human HeLa cells assessed as alteration of cell morphology up to 100 uM by microscopic analysis; type: cell-based; outline: as §2
HEL = assay: Cytotoxicity against human HEL cells assessed as alteration of cell morphology up to 100 uM by microscopic analysis; type: cell-based; outline: as §2

SMILES | inhibition (Coxsackievirus B4) | inhibition (Human alphaherpesvirus 2) | inhibition (Feline coronavirus) | Activity [1] | inhibition [2] | inhibition [3] | inhibition [4] | Activity (MDCK) | inhibition (Human respirovirus 3) | inhibition [5] | inhibition (Felid alphaherpesvirus 1) | Activity (Vero) | inhibition (Influenza A virus [6]) | inhibition (Punta Toro virus) | inhibition [7] | inhibition [8] | inhibition (Human alphaherpesvirus 1 [9]) | inhibition (Influenza A virus [10]) | inhibition (Sindbis virus) | inhibition (Human alphaherpesvirus 1 [11]) | further results
CCOc1ccc(NC(=O)[C@H]2C[C@H](P(=O)(OCC)OCC)N(C)O2)cc1 (mixture of isomers) | inactive | inactive | inactive | Non-toxic | inactive | inactive | inactive | Non-toxic | inactive | inactive | inactive | Non-toxic | inactive | inactive | inactive | inactive | inactive | inactive | inactive | inactive | inhibition (Influenza B virus): inactive; Activity (HeLa): Non-toxic; Activity (HEL): Non-toxic
CCOP(=O)(OCC)[C@H]1C[C@H](C(=O)Nc2cc(OC)cc(OC)c2)ON1C (mixture of isomers) | inactive | inactive | inactive | Non-toxic | inactive | inactive | inactive | Non-toxic | inactive | inactive | inactive | Non-toxic | inactive | inactive | inactive | inactive | inactive | inactive | inactive | inactive | inhibition (Influenza B virus): inactive; Activity (HeLa): Non-toxic; Activity (HEL): Non-toxic
CCOP(=O)(OCC)[C@@H]1C[C@H](C(=O)Nc2cc(OC)cc(OC)c2)ON1C (mixture of isomers) | inactive | inactive | inactive | Non-toxic | inactive | inactive | inactive | Non-toxic | inactive | inactive | inactive | Non-toxic | inactive | inactive | inactive | inactive | inactive | inactive | inactive | inactive | inhibition (Influenza B virus): inactive; Activity (HeLa): Non-toxic; Activity (HEL): Non-toxic
CCOP(=O)(OCC)[C@@H]1C[C@H](C(=O)Nc2ccccc2C(C)=O)ON1C (mixture of isomers) | inactive | inactive | inactive | Non-toxic | inactive | inactive | inactive | Non-toxic | inactive | inactive | inactive | Non-toxic | inactive | inactive | inactive | inactive | inactive | inactive | inactive | inactive | inhibition (Influenza B virus): inactive; Activity (HeLa): Non-toxic; Activity (HEL): Non-toxic
CCOP(=O)(OCC)[C@H]1C[C@H](C(=O)Nc2cccc(C(C)=O)c2)ON1C (mixture of isomers) | inactive | inactive | inactive | Non-toxic | inactive | inactive | inactive | Non-toxic | inactive | inactive | inactive | Non-toxic | inactive | inactive | inactive | inactive | inactive | inactive | inactive | inactive | inhibition (Influenza B virus): inactive; Activity (HeLa): Non-toxic; Activity (HEL): Non-toxic
CCOP(=O)(OCC)[C@@H]1C[C@H](C(=O)Nc2cccc(C)c2)ON1C (mixture of isomers) | inactive | inactive | inactive | Non-toxic | inactive | inactive | inactive | Non-toxic | inactive | inactive | inactive | Non-toxic | inactive | inactive | inactive | inactive | inactive | inactive | inactive | inactive | inhibition (Influenza B virus): inactive; Activity (HeLa): Non-toxic; Activity (HEL): Non-toxic
CCOP(=O)(OCC)[C@@H]1C[C@H](C(=O)Nc2ccc(C)cc2)ON1C (mixture of isomers) | inactive | inactive | inactive | Non-toxic | inactive | inactive | inactive | Non-toxic | inactive | inactive | inactive | Non-toxic | inactive | inactive | inactive | inactive | inactive | inactive | inactive | inactive | inhibition (Influenza B virus): inactive; Activity (HeLa): Non-toxic; Activity (HEL): Non-toxic
CCOP(=O)(OCC)[C@@H]1C[C@H](C(=O)Nc2cccc(OC)c2)ON1C (mixture of isomers) | inactive | inactive | inactive | Non-toxic | inactive | inactive | inactive | Non-toxic | inactive | inactive | inactive | Non-toxic | inactive | inactive | inactive | inactive | inactive | inactive | inactive | inactive | inhibition (Influenza B virus): inactive; Activity (HeLa): Non-toxic; Activity (HEL): Non-toxic
